# Assay outcomes as filed in PubChem.
# The full list was thinned out, with hits kept by preference.
# HSF1 inh: HSF1 inhibition. NIH3T3-HGL HSE-luciferase, MG132-induced, luminescence 8 h; active compounds read low. activity change, negative = inhibition, % at 7.5 µM (by protocol). 300,000 tested, 0.77% active;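 active = more than half of replicate wells show activity change below -50%, luminescence cut by over half; inconclusive = some wells, but at most half, below -50%; inactive = no replicate well below -50%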;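 note: luciferase reports HSF-1 transcriptional activity via heat shock element; 0% = median of DMSO wells and -100% = zero luminescence signal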
# HSF1 activator: increases HSF-1 driven luciferase reporter signal; NIH3T3-HGL HSF-1 luciferase reporter, MG132, 8 h; 100% = twice DMSO control signal; activation, % at 9 µM; 300,000 tested, 1.7% active; AID 504408;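 active = mean replicate activation of at least 50% with a set share of replicates each reaching 50%; inconclusive = only one of those two conditions met; inactive = mean below 50% and too few replicates reaching it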;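 note: 0% = median of the neutral control wells and 100% = twice that signal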
# T cruzi repl: blocks replication of Trypanosoma cruzi | T. cruzi beta-gal in NIH3T3, luminescence, 90 h | inhibition, % (no concentration beside the values) | 300,000 tested, 1.4% active | AID 1885;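 active = mean inhibition across valid replicates above about 55%, limit read from the data; inconclusive = mean below that limit but half or more replicates reach it; inactive = mean below it, under half of replicates reach it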;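 note: signal also drops with host cell toxicity which is not excluded here; 0% = plate median of DMSO wells and 100% = zero luminescence signal; higher percent means less beta-gal luminescence so fewer parasites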
#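 System: mouse NIH/3T3 fibroblasts infected with β-gal-expressing T. cruzi Tulahuen C4 / Input: NIH/3T3 cells, 5,000 per well / Buffer or medium: Low-serum DMEM with 2% FBS / Probe or stimulus: 5000 reporter trypomastigotes per well / Schedule: ≥90 h infection period, 3 h prior cell attachment / Measured by: GalScreen luminescence, 60 min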
# Lmaj promast: Leishmania major promastigote growth inhibition. Leishmania major promastigotes, resazurin fluorescence viability. inhibition, % at 10 µM. 200,000 tested, 9% active; in the data active = inhibition above about 50%;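 note: promastigotes grown with compound for 44 hours at 28 °C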
# Hsp70 act: Hsp70 transcriptional activation, primary screen; HeLa Hsp70 promoter luciferase reporter, luminescence; scaled: vehicle 0, proteasome-inhibitor control 100%; activation, % at 10 µM; 200,000 tested, 0.04% active; AID 1203;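 active = activation above the mean across all tested compounds plus 3 SD, cutoff set per campaign, cut at about 5.5% in these data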;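 note: 100% = MG132 at 30 µM as the positive control and 0% = DMSO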
# Starred values were filed as active, the others as inactive; ? = inconclusive; . = not tested or not shown.
SMILES,HSF1 inh,HSF1 activator,T cruzi repl,Lmaj promast,Hsp70 act
CCn1c2ccccc2c2cc(NC(=O)CSc3nnc(-c4cccc(F)c4)o3)ccc21,15,22,-3,4,0
CCOc1ccc(N2CC(NC(=O)c3ccc4ccccc4c3)CC2=O)cc1 (centres undefined),3,7,8,.,.
Cc1oc2c(CN(C)C)c(O)ccc2c(=O)c1-c1ccc2ccccc2n1,-1,23,-1,76*,0
COc1cc(NC(=O)c2cc3cccc(OC)c3o2)cc(C(=O)Nc2cccc(C(F)(F)F)c2)c1,-67*,-74,19,.,.
COc1cccc(CNc2ccc3[nH]c(=O)[nH]c3c2)c1OCc1ccccc1F,-1,1,-17,.,.
Cc1c(/C=N/NC(=O)c2cc(=O)[nH]c(=O)[nH]2)c2ccccn2c1C(=O)c1ccccc1,2,-8,14,-4,0
CC(C)=C1C2CCC1C1C(=O)N(c3nc(-c4ccccc4)c(C)s3)C(=O)C21 (centres undefined),20,74*,-9,-8,0
Clc1ccc(C2[C@H]3CN(Cc4cccnc4)[C@H](c4ccccc4)C34CC2(c2ccccc2)C4)cn1 (some centres undefined),8,10,56*,.,.
CC(C)(C)NC(=O)CN(Cc1cccs1)C(=O)C1COc2ccccc2O1 (centres undefined),13,12,20,7,0
O=C(N/N=C1\CC(c2ccccc2)Oc2ccccc21)c1cccnc1 (centres undefined),12,13,5,-1,0
